Compound activity deposited in PubChem by Broad Institute.
RAD52 inh: blocks human RAD52 DNA annealing; 360,000 compounds, 0.46% hits; recombinant RAD52 DNA annealing, FRET fluorescence; inhibition, % at 18.7 µM; P43351; AID 651710;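 active = every replicate showing at least 50% inhibition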
AF4-AF9 inh: MLL-AF4/AF9 protein interaction inhibition; P42568; AlphaScreen, biotin-AF4 peptide binding to FLAG-AF9; inhibition, % at 10 µM; 350,000 compounds, 0.47% hits; AID 651704;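 active = every replicate reaching a set inhibition limit, whatever the replicate mean, cut at about 25% in these data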
RAD54 branch: inhibitors of human RAD54 branch migration. AID 602329. Q92698. inhibition, % at 10.4 µM. 360,000 compounds, 0.14% hits. RAD54 Holliday junction branch migration, FAM/BHQ fluorescence;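 active = mean normalized replicate activity at least 40 and at least half of replicates scoring 40 or more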;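 note: inhibitors cause a drop in the FAM fluorescence signal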
Target sequence (Q92698 whole entry, looked up): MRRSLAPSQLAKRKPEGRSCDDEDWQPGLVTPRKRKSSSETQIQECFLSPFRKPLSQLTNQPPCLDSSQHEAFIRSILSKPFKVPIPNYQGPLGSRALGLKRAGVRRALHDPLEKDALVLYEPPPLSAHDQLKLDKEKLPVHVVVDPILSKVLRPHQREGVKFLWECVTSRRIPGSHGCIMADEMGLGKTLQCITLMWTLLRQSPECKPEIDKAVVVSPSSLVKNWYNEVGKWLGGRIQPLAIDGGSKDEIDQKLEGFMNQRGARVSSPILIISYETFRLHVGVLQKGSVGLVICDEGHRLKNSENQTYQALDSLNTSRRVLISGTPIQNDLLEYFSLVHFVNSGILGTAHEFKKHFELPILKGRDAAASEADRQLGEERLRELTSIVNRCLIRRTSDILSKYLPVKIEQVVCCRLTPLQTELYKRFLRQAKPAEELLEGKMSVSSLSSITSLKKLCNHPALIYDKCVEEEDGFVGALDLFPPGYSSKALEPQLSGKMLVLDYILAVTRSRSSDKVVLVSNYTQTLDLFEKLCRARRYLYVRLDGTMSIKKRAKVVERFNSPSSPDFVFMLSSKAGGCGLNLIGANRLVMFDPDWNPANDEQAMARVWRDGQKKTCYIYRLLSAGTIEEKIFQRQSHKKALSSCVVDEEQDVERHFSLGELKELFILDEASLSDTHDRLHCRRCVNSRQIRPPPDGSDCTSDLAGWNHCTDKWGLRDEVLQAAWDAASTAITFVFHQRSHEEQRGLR
S100A4 inh HTS: S100A4-myosin IIA interaction inhibition; P26447; S100A4/TAMRA-MyoIIA peptide fluorescence polarization; inhibition, % at 10.7 µM; 360,000 compounds, 0.14% hits; AID 652163;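 active = mean inhibition of at least 70% across replicates, with every replicate also reaching that level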
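Material: human S100A4 monomer with TAMRA-labelled myosin IIA peptide; buffer or medium: HEPES pH 7.2 with CaCl2, KCl, NaCl, DTT, Triton; compound dosing: one concentration per compound; schedule: 5 min incubation before reading; benchmarks: neutral control DMSO, positive control TFP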
GSIS activator: primary screen for activators of insulin secretion dependent on glucose, INS-1E cells, GLuc reporter luminescence; INS-1E GLuc reporter insulin secretion, 2-3 h; 370,000 compounds, 0.61% hits; activation, % at 16.6 µM;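 active = lowest replicate activation of at least 40%, so every replicate reaches that level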
A number is an active result; n = inactive; x = no result shown. Sampled rows, rich in hits. Any-hit rate of the full collection: about 1.3%.

SMILES | RAD52 inh | AF4-AF9 inh | RAD54 branch | S100A4 inh HTS | GSIS activator
CC(=O)N(C)C[C@H]1Oc2cc(-c3ccc(F)cc3)ccc2S(=O)(=O)N([C@H](C)CO)C[C@H]1C | n | n | n | n | n
COc1ccc(C#Cc2ccc3c(c2)[C@H]2[C@H](CCN2C(=O)c2ccccn2)[C@@H](CO)N3)cc1 | n | 26 | x | n | n
COc1ccc(C#Cc2ccc3c(c2)[C@H]2[C@H](CCN2C(=O)c2ccccn2)[C@H](CO)N3)cc1 | n | n | x | n | n
C=CCn1c(-c2ccc(OC)cc2)csc1=Nc1c(C)n(C)n(-c2ccccc2)c1=O | x | x | n | x | x
CN(C)Cc1cc(C(C)(C)c2cc(CN(C)C)c(O)c(CN(C)C)c2)cc(CN(C)C)c1O | x | x | 102 | x | x
CCN1CCN(C(=O)c2ccc3c(c2)N(Cc2ccccc2)C(=O)c2ccccc2S3=O)CC1 (centres undefined) | n | 49 | n | n | n
CCC(=O)N1C[C@@H](C)[C@@H](OC)CN(C)C(=O)c2cc(NC(=O)c3ccccc3)ccc2OC[C@H]1C | n | n | n | n | n
CN(C)c1ncnc2sc(-c3ccccc3)cc12 | n | n | n | n | 40
C[C@H](CO)N1C[C@H](C)[C@H](CN(C)C(=O)Nc2ccc3c(c2)OCO3)Oc2ccc(NC(=O)Nc3ccc(F)cc3)cc2C1=O | n | n | x | n | n
O=C(C[C@@H]1CC[C@@H](NC(=O)c2ccncc2)[C@@H](CO)O1)Nc1ccc(-c2ccccc2)cc1 | n | n | x | n | n
COc1ccc2c3c([nH]c2c1)[C@H](CO)N(C(=O)NC(C)C)CC31CN(Cc2ccc(F)cc2)C1 | n | 31 | x | n | n
C[C@H](CO)N1C[C@H](C)[C@@H](CN(C)Cc2ccncc2)Oc2ccc(N(C)C)cc2C1=O | n | n | n | n | n
CN(c1ccc(F)cc1)S(=O)(=O)c1ccc(Cl)c(C(=O)NCC2CCCO2)c1 (centres undefined) | n | n | n | n | 43
OC(CNCC1CCCO1)Cn1c2ccc(Cl)cc2c2cc(Cl)ccc21 (centres undefined) | x | x | n | x | x
CO[C@H]1CN(C)C(=O)c2cc(NC(=O)C3CC3)ccc2OC[C@@H](C)N(Cc2cc(F)ccc2F)C[C@@H]1C | n | 43 | n | n | n
CCCC(=O)Nc1ccc2c(c1)OC[C@H](C)N(Cc1cncnc1)C[C@@H](C)[C@H](OC)CN(C)C2=O | n | n | n | n | n
CC(C)NC(=O)Nc1ccc2c(c1)C(=O)N(C)[C@H]1CC[C@H](CC(=O)Nc3ccc(F)cc3)O[C@@H]1CO2 | n | n | n | n | n
Cc1ccc(Nc2c(-c3ccccn3)nc3cc(C)ccn23)cc1 | n | 37 | n | n | n
CCC(c1nnnn1-c1ccc2c(c1)OCCO2)N1CCc2ccccc2C1 (centres undefined) | n | n | x | n | 55
COC(=O)CCCCC1SCC2NC(=O)NC21O (centres undefined) | n | 54 | x | n | n
C=CCNC(=O)c1cc(-c2ccc3c(c2)OCO3)on1 | n | n | n | n | 43
O=C(CC(c1ccccc1)c1ccco1)N1CCOCC1 (centres undefined) | x | x | n | x | 49
COc1ccc(S(=O)(=O)N(C)C[C@H]2Oc3ncc(-c4ccncc4)cc3C(=O)N([C@@H](C)CO)C[C@H]2C)cc1 | n | n | n | 90.1 | n
COC(=O)c1ccc(/C=C(/NC(=O)c2ccccc2)C(=O)N2CCOCC2)cc1 | n | n | n | n | n
CN(C)/C=C/C(=O)c1ccc(N2CCN(c3ncc(C(F)(F)F)cc3Cl)CC2)cc1 | x | x | n | x | x
SMILES | RAD52 inh | AF4-AF9 inh | RAD54 branch | S100A4 inh HTS | GSIS activator
COc1ccc(-c2csc(=Nc3ccccc3)n2CCO)cc1 | n | 38 | n | n | n
COc1ccc2c3c([nH]c2c1)[C@@H](CO)N(C(=O)Nc1ccc(F)cc1)CC31CN(Cc2ccccc2OC)C1 | x | 51 | x | x | n
CN(C)S(=O)(=O)c1cccc(-c2csc(=Nc3ccccc3)n2CCCN2CCOCC2)c1 | n | 32.0 | n | n | n
CCCNC(=O)Nc1ccc2c(c1)C(=O)N(C)C[C@H](OC)[C@@H](C)CN(C(=O)c1ccccc1F)[C@@H](C)CO2 | n | n | n | n | x
CN1CCCCN2[C@@H](CO)[C@H](c3ccc(C#Cc4ccccc4F)cc3)[C@@H]2C1 | n | n | n | n | n
CN1c2ccc(C3=CCCCC3)cc2[C@H]2[C@H](CCN2C(=O)C2CCCCC2)[C@@H]1CO | n | 30 | x | n | n
CC1(C(=O)NS(=O)(=O)c2ccc(Cl)s2)CCN1C(=O)C1(c2ccccc2)CCCC1 (centres undefined) | n | n | n | n | 111
COc1ccccc1NC(=O)CSc1nnc(-c2ccccc2)o1 | n | n | n | n | 84
COc1cc(CO)cc(Br)c1OCC(=O)Nc1cccc2ccccc12 | n | n | n | n | 48
CS(=O)(=O)Nc1ccc2c(c1)[C@H]1C[C@@H](CC(=O)NCC(F)(F)F)O[C@H](CO)[C@H]1O2 | n | n | n | n | n
CC(=O)N(C)c1nc(-c2ccc(Cl)cc2)cs1 | x | x | n | x | x
OC[C@@H]1[C@@H](c2ccc(C#Cc3ccccc3F)cc2)[C@H]2CN(CC3CCOCC3)CCCCN12 | 53 | n | n | n | n
COc1ccc(-c2cc(C)no2)cc1S(=O)(=O)NCC(C)c1ccccc1 (centres undefined) | n | n | n | n | n
CN(Cc1ccc(OCC(O)CN(C)Cc2ccccc2)cc1)Cc1nccn1C (centres undefined) | n | n | n | n | 47
O=C(NCC[C@@H]1CC[C@@H](NS(=O)(=O)c2cccc(F)c2)[C@H](CO)O1)C1CCOCC1 | n | n | n | n | n
Cc1cccn2c(=O)c3cc(C(=O)NCCN4CCOCC4)c(=N)n(Cc4ccc(F)cc4)c3nc12 | n | n | n | n | n
C[C@@H]1CN([C@@H](C)CO)C(=O)c2cc(NC(=O)Nc3ccc4c(c3)OCO4)ccc2O[C@H]1CN(C)C | n | n | n | n | n
O=C(N/N=C/c1sc(N2CCOCC2)nc1-c1ccccc1)c1ccc(O)cc1 | n | n | x | n | n
COc1cccc(-c2ccc3c(c2)[C@@H]2[C@@H](CCN2C(=O)c2ccccc2F)[C@H](CO)N3C)c1 | n | n | n | n | n
Nc1[nH]c(C(=O)c2ccccc2)c(-c2ccccc2[N+](=O)[O-])c1C(=O)NCCc1c[nH]c2ccccc12 | n | n | x | n | x
Cc1ccc(-c2ccc(/C=N/NC(=S)Nc3ccccc3)o2)cc1[N+](=O)[O-] | x | x | n | x | n
CCC(=O)N[C@@H]1CC[C@@H](CC(=O)NCc2ccccc2OC)O[C@H]1CO | n | n | n | n | n
